In the library only some 2.4% were active in any assay of this set; here they are far more common.
SR-BI uptake up = SR-BI HDL lipid transfer activation; AID 504775; activation, % at 12.5 µM; 320,000 tested, 0.096% active; CHO ldlA[mSR-BI] cells, DiI-HDL uptake fluorescence, 3 h; 100 = double the neutral-control signal;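 active = mean replicate activation of at least 60% and every replicate at or above 60%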;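 note: 0% = median plate neutral-control signal and 100% = twice that signal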
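system = CHO ldlA[mSR-BI] cells, LDL receptor-null, SR-BI overexpressing | medium = Ham's F12 with 0.5% BSA, HEPES 25 mM, pH 7.4 | probe or stimulus = DiI-HDL 10 µg/mL | compound dosing = single-point compound dose | incubation = compound exposure 3 h, 37 °C | technique = DiI fluorescence, bottom read | read-out = cell-associated DiI fluorescence as measure of HDL uptake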
MIN6 prolif = inducers of beta-cell replication in MIN6 cells; 330,000 tested, 0.29% active; MIN6 cells proliferation, ATPlite luminescence, 48 h; cells starved in 0.2% serum; 100% = growth in 10% serum; proliferation, % at 10 µM; AID 2380;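 active = compounds whose signal lies at least 3.5 SD above the mean of all wells on their plate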;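 note: 0% = DMSO-treated cells in low-serum medium and 100% = 10% serum control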
SR-BI DiI inh = blocks mouse SR-BI lipid uptake from DiI-HDL | Q61009 | ldlA[mSR-BI] CHO cells, DiI-HDL uptake fluorescence, 3 h | inhibition, % at 12.5 µM | 320,000 tested, 0.96% active | AID 488896;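 active = mean replicate inhibition of at least 70% and a set share of replicates each scoring 70 or more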;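 note: 0% = median of neutral control wells and 100% = median of positive control wells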
m5-HT2A agonist = agonists of mouse serotonin 5-HT2A receptor (HTR2A). P35363. CHO-K1 mHTR2A beta-arrestin complementation, luminescence; percent of 30 µM serotonin response. activation, % at 7.6 µM. 360,000 tested, 0.66% active. AID 624169;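 active = activation above a run cutoff, the mean activation of all tested compounds plus 3 SD, cut at about 14% in these data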;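 note: 0% = plate median of compound wells and 100% = 30 µM serotonin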
Target sequence (P35363 whole entry, looked up): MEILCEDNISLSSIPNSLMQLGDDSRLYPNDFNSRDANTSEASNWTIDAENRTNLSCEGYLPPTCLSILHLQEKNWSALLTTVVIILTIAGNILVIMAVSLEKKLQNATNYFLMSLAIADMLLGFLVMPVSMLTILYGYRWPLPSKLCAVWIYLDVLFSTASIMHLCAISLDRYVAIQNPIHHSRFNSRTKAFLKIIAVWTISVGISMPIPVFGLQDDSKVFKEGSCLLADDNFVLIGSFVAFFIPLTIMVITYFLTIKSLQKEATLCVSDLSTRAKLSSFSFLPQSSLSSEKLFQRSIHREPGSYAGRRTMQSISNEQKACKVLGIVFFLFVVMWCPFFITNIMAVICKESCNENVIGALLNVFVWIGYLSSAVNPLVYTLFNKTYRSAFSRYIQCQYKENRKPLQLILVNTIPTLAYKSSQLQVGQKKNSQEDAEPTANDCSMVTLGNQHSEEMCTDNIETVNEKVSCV
Ins promoter up = MIN6 insulin promoter up-regulation; 190,000 tested, 0.3% active; z-score at 5 µM; MIN6 insulin promoter-GFP reporter, high-content imaging; stronger effect = higher value;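 active = z-score above 3 at 5 µM with at least 500 cells counted in the well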
Calb FLC = C. albicans growth modulation with fluconazole. growth inhibition, % (test concentration not listed). C. albicans CaCi-2 + fluconazole, Alamar Blue growth, 48 h. AID 1979. 300,000 tested, 0.57% active;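 active = growth inhibition above about 58% in most replicates, limit read from the data, passing the limit was not always enough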;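 note: all wells also contain fluconazole at 8 µg/ml as a sub-toxic cotreatment; 0% = median of DMSO wells and 100% = median of geldanamycin control wells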
Numbers without * were called inactive; ? = inconclusive; nt = no result shown.

SMILES | SR-BI uptake up | MIN6 prolif | SR-BI DiI inh | m5-HT2A agonist | Ins promoter up | Calb FLC
O=C1CCN(C(=O)c2cccs2)c2ccccc21 | 13.1 | 0.0 | -13.1 | 2.5 | 0.41 | 3.5
CCOc1ccc(OCCCCn2ccnc2)cc1 | 12.0 | 0.0 | -12.0 | 0.7 | 3.52* | -0.4
CCCc1ccc(Oc2cn[nH]c2-c2ccc(O)cc2O)cc1 | 3.5 | -5.4 | -3.5 | -5.6 | -0.35 | 67.8*
Cc1ccccc1COn1nnc2ccc(S(=O)(=O)N3CCOCC3)cc21 | 10.7 | 4.9 | -10.7 | 5.3 | nt | 5.5
O=C(CNC(=O)c1ccc(Cl)c([N+](=O)[O-])c1)OCN1C(=O)c2ccccc2C1=O | -19.9 | 0.5 | 19.9 | -1.0 | nt | 3.4
Brc1cccc(CSc2nnc(-c3ccncc3)o2)c1 | -3.2 | 2.2 | 3.2 | -0.9 | -0.25 | 80.7*
O=C(/C=C/c1ccc(OC(F)F)cc1)Nc1cccc(S(=O)(=O)N2CCOCC2)c1 | -79.8 | -4.7 | 79.8* | -6.8 | nt | 9.2
CCCCC1(C)OC(=O)C(=Cc2ccc(N(C)C)cc2)C(=O)O1 (configuration not stated) | -4.3 | 2.0 | 4.3 | 19.8* | 0.09 | 1.2
CCC1(CCC(C)C)SC(N)=NC1=O (configuration not stated) | -5.5 | nt | 5.5 | 0.4 | nt | nt
O=C(CSc1nc2ccc(Cl)cc2o1)NCc1ccc2c(c1)OCO2 | 7.2 | 0.2 | -7.2 | -3.1 | 3.95* | 3.0
O=c1c(Cl)c(NCCCO)cnn1-c1nc2ccccc2[nH]1 | 26.7 | -3.5 | -26.7 | 4.5 | -0.5 | 77.8*
C#CCSc1nnc(-c2sc(-c3ccccc3)nc2C)n1C | -74.4 | -0.1 | 74.4* | 1.1 | 0.59 | 11.9
O=C1/C(=C\c2cccnc2)SC(=S)N1C1CCS(=O)(=O)C1 (configuration not stated) | -6.4 | 0.9 | 6.4 | -2.7 | nt | 90.7*
O=C(NCCc1ccccc1)c1c(O)c2cccc3c2n(c1=O)CC3 | 9.6 | 0.9 | -9.6 | 4.4 | -0.52 | 90.5*
CON(C)S(=O)(=O)NC(=O)C1=C(N2CCCC2)COC1=O | 3.4 | -2.2 | -3.4 | -7.1 | nt | nt
COc1ccc(CCC(=O)OCC(=O)NC2CCCC2)cc1OC | nt | nt | nt | -1.2 | nt | nt
COc1cccc(-c2cc(C(=O)Nc3nc4ccccc4s3)c3ccccc3n2)c1 | -88.3 | -2.5 | 88.3* | -2.9 | 1.09 | -5.4
CC(C)OCCCn1c(-c2ccc(Br)cc2)c[nH]c1=S | -14.5 | -1.0 | 14.5 | 1.0 | -0.71 | -38.6
CCNC(=S)NNC(=O)c1cc(-c2ccccc2C)nc2ccccc12 | -19.4 | -2.6 | 19.4 | -1.8 | 0.84 | 99.1*
COc1ccccc1NC(=O)c1cc(-c2ccc(OC)c(OC)c2)nc2ccccc12 | -51.5 | 3.1 | 51.5 | -0.7 | nt | 1.0
COc1ccc(NC(=O)c2cc(C3CCCCN3S(=O)(=O)Cc3ccccc3)on2)cn1 (configuration not stated) | nt | nt | nt | -3.9 | nt | nt
O=C1COc2ccc(C(=O)COC(=O)c3ccc([N+](=O)[O-])cc3Cl)cc2N1 | nt | 3.5 | nt | 3.0 | nt | nt
CCCCC1(C)OC(=O)C(=Cc2c[nH]c3ccccc23)C(=O)O1 (configuration not stated) | 26.8 | -0.1 | -26.8 | -1.5 | -0.14 | -1.7
Cc1cc2ccccn2c1C(=O)c1ccc([N+](=O)[O-])o1 | 15.4 | -5.5 | -15.4 | -3.0 | 0.05 | ?
CCCCc1c(C)nc(Nc2ccc(OC)cc2)[nH]c1=O | 60.3* | 0.1 | -60.3 | -1.7 | 1.05 | -7.0
SMILES | SR-BI uptake up | MIN6 prolif | SR-BI DiI inh | m5-HT2A agonist | Ins promoter up | Calb FLC
COc1ccc(-c2cc(C(F)(F)F)nc(SCC(=O)NCc3ccco3)n2)cc1OC | -80.9 | -2.9 | 80.9* | 3.2 | nt | -3.9
CCCC[C@@H]1CNC(=O)C(=O)N1CCCCC1CCCCC1 | nt | nt | nt | 3.6 | nt | nt
COc1ccccc1Nc1ncc(C(=O)Nc2ccc(OC)c(OC)c2)c2ccccc12 | -82.8 | 2.7 | 82.8* | 1.3 | -1.07 | 14.0
Oc1ccc(CN2CCCCC2)c2cccnc12 | 15.8 | -3.5 | -15.8 | -0.3 | nt | 103.0*
O=C(c1ccc([N+](=O)[O-])s1)N1CCCc2ccccc21 | -35.5 | -6.4 | 35.5 | -2.1 | nt | 5.5
Brc1ccc(N/N=C(/N=Nc2nn[nH]n2)c2ccccc2)cc1 | -46.5 | -7.0 | 46.5 | -1.0 | 0.33 | 123.6*
Cc1ccc(C2=NS(=O)(=O)N(C)C(C(=O)Nc3cc(C)n(CC(=O)N4CCC(C)CC4)n3)=C2)cc1 | -86.1 | -1.9 | 86.1* | -0.9 | nt | 1.1
COc1cc(/C=N/NC(=S)Nc2cccc(S(=O)(=O)N(C)C)c2)ccc1O | -71.2 | 0.0 | 71.2* | -2.0 | -0.23 | -10.6
CC(C)c1ccc(/C=C/C(=O)Nc2nncs2)cc1 | nt | 0.0 | nt | -0.9 | ? | -0.4
CCOC(=O)COc1c(/C=N\O)cc(Cl)cc1OC | 8.9 | -1.8 | -8.9 | -3.5 | -0.02 | 22.8
O=C(Nc1nnc(-c2ccccc2)o1)Nc1ccccc1Cl | -15.1 | nt | 15.1 | 4.1 | 3.77* | -3.8
COc1ccc(C(=O)Nc2ccc(NC(=O)c3cccc(F)c3)cn2)cc1 | -75.6 | -1.2 | 75.5* | -3.2 | nt | -3.3
CC(=O)Nc1ccc(OS(=O)(=O)c2c(C)cc(C)cc2C)cc1 | -1.0 | -3.1 | 14.5 | 0.3 | -1.32 | 5.6
CCCCCCCC(=O)N/N=C/c1ccc([N+](=O)[O-])o1 | 38.8 | -6.1 | -38.8 | 0.3 | -0.16 | 101.3*
COCCOC(=O)C(C#N)c1nc2ccccc2nc1N1CCN(Cc2ccccc2)CC1 (configuration not stated) | -37.9 | -1.2 | 37.9 | -5.2 | 0.26 | 4.9
Cc1ccc(S(=O)(=O)N2[C@H](CC(=O)c3cccs3)OC[C@@H]2C)cc1 | nt | nt | nt | -7.6 | nt | nt
CC1(C)NC(=O)N(CC(O)CN2CCOCC2)C1=O (configuration not stated) | 4.3 | -1.2 | -4.3 | 1.6 | -0.27 | -3.0
C=CCNC(=O)C1CCN(S(=O)(=O)c2ccc(Br)cc2)CC1 | 14.1 | -1.3 | -14.1 | -1.8 | 3.14* | -3.0
CCOc1cc(CNCCO)c(Cl)cc1OCC(=O)NCCc1ccccc1 | 1.2 | -1.3 | -1.2 | -2.5 | -0.1 | 1.5
COC(=O)[C@@]12CCCN1[C@H](c1ccc(-c3cccc(Cl)c3)cc1)[C@H]1C(=O)N(C)C(=O)[C@H]12 | -12.7 | 0.7 | 12.7 | 0.6 | nt | -1.7
CC[C@]1(C(=O)OC)[C@H]2C(=O)N(C)C(=O)[C@H]2[C@H]2CN=C(SCC3CC3)N21 | 4.8 | nt | -4.8 | 0.8 | nt | nt
COc1ccc(Nc2c([N+](=O)[O-])ccc3c2=NC2(CCCCC2)N=3)cc1 | -86.5 | -2.9 | 86.5* | 1.5 | -0.14 | 18.2

Bioassay records (PubChem BioAssay)
